From ChEMBL document CHEMBL1649340, “Sesquiterpene coumarins from Ferula gumosa” (J Nat Prod, 2010)
The source made the active and inactive calls. The rule behind the calls is not given here.

Legend:
Format in all cases: functional, cell-based
M14 = experiment: Cytotoxicity against human M14 cells after 48 hrs by MTT assay
Procedure, shortened: (§1)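 Adherent lines from ATCC, grown in DMEM with 2 mM L-glutamine, 10% heat-inactivated FBS and 1% pen/strep, used for up to 10 passages. 3 × 10^3 cells were seeded per well and left overnight at 37 °C in 5% CO2. Serial dilutions (1-50 µM) were added for 48 h. MTT (5 mg/mL stock) was added for 3 h, then solubilised in 50% DMF/20% SDS at pH 4.5. OD was read at 620 nm, with viability given as % of 0.1% DMSO controls.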

MCF7 = experiment: Cytotoxicity against human MCF7 cells after 48 hrs by MTT assay; procedure, shortened: as §1
T98G = experiment: Cytotoxicity against human T98G cells after 48 hrs by MTT assay; procedure, shortened: as §1
A549 = experiment: Cytotoxicity against human A549 cells after 48 hrs by MTT assay; procedure, shortened: as §1
SAOS-2 = experiment: Cytotoxicity against human Saos2 cells after 48 hrs by MTT assay; procedure, shortened: as §1
FRO = experiment: (§2) Cytotoxicity against human FRO cells after 48 hrs by MTT assay; procedure, shortened: as §1
U-937 = experiment: Cytotoxicity against human U937 cells after 48 hrs by MTT assay
Procedure, shortened: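 U937 cells were grown in RPMI with 2 mM L-glutamine, 10% FBS and 1% pen/strep, for no more than 10 passages. 3 × 10^3 cells per well were plated and incubated overnight at 37 °C in 5% CO2, then exposed to serial dilutions (1-50 µM) for 48 h. MTT (5 mg/mL stock) was added for 3 h, followed by lysis in 50% DMF/20% SDS at pH 4.5. OD was read at 620 nm, and viability was expressed against 0.1% DMSO controls.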

[1] = as §2; procedure, shortened: as §1

| Structure (SMILES) | Activity (M14) | Activity (MCF7) | Activity (T98G) | Activity (A549) | Activity (SAOS-2) | Activity (FRO) | Activity (U-937) | IC50 (M14; M14, 48 h) | IC50 (MCF7; MCF7, 48 h) | IC50 (T98G) | IC50 (A549; A549, 48 h) | IC50 (SAOS-2; SAOS-2, 48 h) | IC50 [1] | IC50 (U-937; U-937, 48 h) |
| --- | --- | --- | --- | --- | --- | --- | --- | --- | --- | --- | --- | --- | --- | --- |
| CC1(C)[C@H](O)CC[C@]2(C)[C@@H]1C=C[C@](C)(O)[C@H]2COc1ccc2ccc(=O)oc2c1 | inactive | inactive | inactive | inactive | inactive | inactive | inactive | – | – | – | – | – | – | – |
| C=C1C[C@@H](O[C@@H]2O[C@H](CO[C@@H]3OC[C@](O)(CO)[C@H]3O)[C@@H](O)[C@H](O)[C@H]2O)[C@@H]2C(C)(C)[C@H](O)CC[C@@]2(C)[C@@H]1COc1ccc2ccc(=O)oc2c1 | inactive | inactive | inactive | inactive | inactive | inactive | inactive | – | – | – | – | – | – | – |
| C=C1C[C@@H](O[C@@H]2O[C@H](CO)[C@@H](O)[C@H](O)[C@H]2O)[C@@H]2C(C)(C)[C@H](O)CC[C@@]2(C)[C@@H]1COc1ccc2ccc(=O)oc2c1 | inactive | inactive | inactive | inactive | inactive | inactive | inactive | – | – | – | – | – | – | – |
| CC1=CC[C@@H]2C(C)(C)[C@H](O)CC[C@@]2(C)[C@@H]1COc1ccc2ccc(=O)oc2c1 [FESELOL] | – | – | – | – | – | – | – | > 10 µM | > 10 µM | > 10 µM | > 10 µM | > 10 µM | > 10 µM | 8 µM |
| C=C1C[C@@H](O[C@@H]2O[C@H](CO)[C@@H](O)[C@H](O)[C@H]2O)[C@@H]2C(C)(C)[C@@H](O)CC[C@@]2(C)[C@@H]1COc1ccc2ccc(=O)oc2c1 | inactive | inactive | inactive | inactive | inactive | inactive | inactive | – | – | – | – | – | – | – |
